In ChEMBL document CHEMBL2331490, “Synthesis and in vitro evaluation of new derivatives of 2-substituted-6-fluorobenzo[d]thiazoles as cholinesterase inhibitors” (Bioorg Med Chem, 2013):

Columns and labels:
Acetylcholinesterase = Acetylcholinesterase (Electrophorus electricus, UniProt O42275); test: Inhibition of Electrophorus electricus AChE using acetylthiocholine as substrate after 10 mins by Ellman's method
[1] = Lipophilicity, log P of the compound calculated using ChemOffice software
Cholinesterase = Cholinesterase (Equus caballus, UniProt P81908); test: Inhibition of equine BChE using after 10 mins by Ellman's method
Outline: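 BChE from equine serum, diluted in phosphate buffer (0.1 M, pH 8). Catalytic activity in the final mixture was 0.14 U/mL. Enzyme was preincubated with compound (dioxane stock diluted in water) for 5 min at 25 °C. Then 0.5 mM DTNB and 0.25 mM acetylthiocholine were added, incubated 10 min at 25 °C, and absorbance read at 412 nm. IC50 taken from %inhibition versus concentration, 3 replicates.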

[2] = Lipophilicity, log k of the compound by HPLC analysis; assay type: physicochemical
Outline: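 Mobile phase MeOH/water 70:30, 1.0 mL/min, column at 45 °C, samples at 10 °C, photodiode array detection. log k calculated from k.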

MCF7 [3] = test: Growth inhibition of human MCF7 cells at 0.01 to 100 umol/l measured immediately by xCelligence RTCA SP assay; assay type: cell-based
Outline: (§1)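 MCF7 (p37) grown in DMEM with 10% FCS, penicillin-streptomycin and 0.01 mg/mL insulin. Seeded at 75.000 cells/well on impedance E-plates and monitored hourly as cell index. Treated in log phase with compounds in DMSO, 0.01–2500 µmol/L, in triplicate. CI normalized to the last point before addition. Vehicle control 0.1% DMSO; 10% DMSO as 0% viability. IC50 taken at 24 h.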

MCF7 [4] = test: Cytotoxicity against human MCF7 cells after 24 hrs by xCelligence RTCA SP assay; assay type: cell-based; conditions: MCF7, 24 h; outline: as §1
MCF7 [5] = test: Growth inhibition of human MCF7 cells at 2500 umol/l measured immediately by xCelligence RTCA SP assay; assay type: cell-based; conditions: mcf7, 2500 µM; outline: as §1
HepG2 [6] = test: Cytotoxicity against human HepG2 cells after 24 hrs by MTS assay; assay type: cell-based; conditions: HepG2, 24 h
Outline: (§2)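 HepG2 (p13) grown in MEM with 10% FBS, L-glutamine and non-essential amino acids at 37 °C, 5% CO2. Seeded at 10,000 cells/well and treated next day with compounds in DMSO, 12 concentrations (0.001–5000 or 0.001–2500 µmol/L), in triplicate. Controls were untreated cells, 10% DMSO (0% viability), no cells and vehicle. After 24 h, MTS reagent was added for 3.5 h at 37 °C and A490 was read. IC50 from curve fit.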

HepG2 [7] = test: Growth inhibition of human HepG2 cells at >10 umol/l after 24 hrs by MTS assay; assay type: cell-based; conditions: hepg2, 24 h; outline: as §2
MCF7 [8] = test: Growth inhibition of human MCF7 cells at 1000 umol/l measured immediately by xCelligence RTCA SP assay; assay type: cell-based; conditions: mcf7, 1000 µM; outline: as §1
HepG2 [9] = test: Growth inhibition of human HepG2 cells at >1000 umol/l after 24 hrs by MTS assay; assay type: cell-based; conditions: hepg2, 24 h; outline: as §2
MCF7 [10] = test: Growth inhibition of human MCF7 cells at 2500 umol/l measured after 24 hrs by xCelligence RTCA SP assay; assay type: cell-based; conditions: mcf7, 24 h, 2500 µM; outline: as §1
MCF7 [11] = test: Growth inhibition of human MCF7 cells at 1000 umol/l measured after 24 hrs by xCelligence RTCA SP assay; assay type: cell-based; conditions: mcf7, 24 h, 1000 µM; outline: as §1
HepG2 [12] = test: Growth inhibition of human HepG2 cells at <1000 umol/l after 24 hrs by MTS assay; assay type: cell-based; conditions: hepg2, 24 h; outline: as §2
HepG2 [13] = test: Growth inhibition of human HepG2 cells at >100 umol/l after 24 hrs by MTS assay; assay type: cell-based; conditions: hepg2, 24 h; outline: as §2
HepG2 [14] = test: Growth inhibition of human HepG2 cells at <100 umol/l after 24 hrs by MTS assay; assay type: cell-based; conditions: hepg2, 24 h; outline: as §2

Chain of Acetylcholinesterase (O42275 whole entry): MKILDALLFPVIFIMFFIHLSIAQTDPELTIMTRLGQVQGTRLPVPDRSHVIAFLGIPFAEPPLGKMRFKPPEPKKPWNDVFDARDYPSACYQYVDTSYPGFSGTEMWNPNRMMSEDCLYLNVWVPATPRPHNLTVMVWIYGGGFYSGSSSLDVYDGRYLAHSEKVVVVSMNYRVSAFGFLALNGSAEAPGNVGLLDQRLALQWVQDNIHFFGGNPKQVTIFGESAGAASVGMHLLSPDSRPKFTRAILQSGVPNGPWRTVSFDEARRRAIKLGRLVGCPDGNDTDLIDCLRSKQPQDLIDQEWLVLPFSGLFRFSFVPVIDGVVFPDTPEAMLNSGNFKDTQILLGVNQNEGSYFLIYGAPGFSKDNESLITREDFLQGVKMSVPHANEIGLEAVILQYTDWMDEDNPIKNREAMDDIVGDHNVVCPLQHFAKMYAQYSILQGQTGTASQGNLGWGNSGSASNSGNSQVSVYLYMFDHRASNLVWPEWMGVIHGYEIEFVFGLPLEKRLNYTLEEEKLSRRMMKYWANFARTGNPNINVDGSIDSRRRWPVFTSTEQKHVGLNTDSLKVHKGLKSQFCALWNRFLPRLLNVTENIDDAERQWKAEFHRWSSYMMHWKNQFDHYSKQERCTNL
Chain of Cholinesterase (P81908 whole entry): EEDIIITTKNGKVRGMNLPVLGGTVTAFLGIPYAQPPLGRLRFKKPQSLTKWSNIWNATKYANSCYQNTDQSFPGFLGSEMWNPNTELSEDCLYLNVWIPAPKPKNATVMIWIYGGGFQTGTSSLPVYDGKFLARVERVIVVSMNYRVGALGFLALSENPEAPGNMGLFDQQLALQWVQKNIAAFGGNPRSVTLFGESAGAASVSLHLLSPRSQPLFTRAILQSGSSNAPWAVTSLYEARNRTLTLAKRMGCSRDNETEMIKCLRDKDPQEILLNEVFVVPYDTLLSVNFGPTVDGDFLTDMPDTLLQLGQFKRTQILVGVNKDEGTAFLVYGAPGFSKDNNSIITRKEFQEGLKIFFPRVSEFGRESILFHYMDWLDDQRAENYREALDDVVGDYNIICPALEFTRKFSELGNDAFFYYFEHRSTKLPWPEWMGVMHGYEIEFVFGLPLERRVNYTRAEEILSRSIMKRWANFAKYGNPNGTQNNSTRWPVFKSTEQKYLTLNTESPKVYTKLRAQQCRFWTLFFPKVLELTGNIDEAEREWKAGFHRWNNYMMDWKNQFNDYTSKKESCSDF

Structure (SMILES)	IC50 (Acetylcholinesterase)	logP [1]	IC50 (Cholinesterase)	log K [2]	other results
CC(C)OC(=O)N[C@H](C(=O)N[C@H](C)c1nc2ccc(F)cc2s1)C(C)C [BENTHIAVALICARB-ISOPROPYL]	95 µM	3.82	41.1 µM	0.5725	
CCC[C@H](NC(=O)OCC(C)C)C(=O)N[C@H](C)c1nc2ccc(F)cc2s1	20.2 µM	4.41	26.1 µM	0.7063	growth inhibition (GI) (MCF7 [3]): Non-toxic; IC50 (MCF7 [4]): 612 µM; growth inhibition (GI) (MCF7 [5]): Toxic; IC50 (HepG2 [6]): 275 µM; growth inhibition (GI) (HepG2 [7]): Toxic; growth inhibition (GI) (MCF7 [8]): Toxic
CC(C)[C@H](NC(=O)OCC(F)(F)F)C(=O)N[C@H](C)c1nc2ccc(F)cc2s1	49.4 µM	4.15	72 µM	0.5643	
CCC[C@H](NC(=O)OCC(Cl)(Cl)Cl)C(=O)N[C@H](C)c1nc2ccc(F)cc2s1	28.6 µM	4.91	62.7 µM	0.8297	
CCC[C@H](NC(=O)OCC)C(=O)N[C@H](C)c1nc2ccc(F)cc2s1	34.8 µM	3.52	14.1 µM	0.4873	
CCOC(=O)N[C@H](C(=O)N[C@H](C)c1nc2ccc(F)cc2s1)C(C)C	153 µM	3.51	35.6 µM	0.4834	growth inhibition (GI) (MCF7 [3]): Non-toxic; IC50 (MCF7 [4]): > 4390 µM; growth inhibition (GI) (MCF7 [5]): Toxic; growth inhibition (GI) (HepG2 [9]): Toxic; growth inhibition (GI) (MCF7 [10]): Non-toxic; IC50 (HepG2 [6]): > 5000 µM; growth inhibition (GI) (MCF7 [11]): Non-toxic; growth inhibition (GI) (HepG2 [12]): Non-toxic; growth inhibition (GI) (MCF7 [8]): Toxic
CCN(C)C(=O)Oc1cccc([C@H](C)N(C)C)c1 [RIVASTIGMINE]		2.36			
CCC[C@H](NC(=O)OCC(F)(F)C(F)(F)C(F)(F)F)C(=O)N[C@H](C)c1nc2ccc(F)cc2s1	46 µM	5.37	59.8 µM	0.9463	
COC(=O)N[C@H](C(=O)N[C@H](C)c1nc2ccc(F)cc2s1)C(C)C	91.2 µM	3.17	32 µM	0.4113	
CC(C)[C@H](NC(=O)OCC(Cl)(Cl)Cl)C(=O)N[C@H](C)c1nc2ccc(F)cc2s1	30.3 µM	4.89	26.6 µM	0.8043	
CCCCOC(=O)N[C@@H](CCC)C(=O)N[C@H](C)c1nc2ccc(F)cc2s1	28 µM	4.43	19.6 µM	0.7231	
CC(C)[C@H](NC(=O)OCC(F)(F)C(F)(F)C(F)(F)F)C(=O)N[C@H](C)c1nc2ccc(F)cc2s1	85.5 µM	5.35	83.2 µM	0.9218	
CCC[C@H](NC(=O)OCC(F)(F)C(F)F)C(=O)N[C@H](C)c1nc2ccc(F)cc2s1	30.7 µM	4.11	43.9 µM	0.5415	
CCC[C@H](NC(=O)OCC(F)(F)F)C(=O)N[C@H](C)c1nc2ccc(F)cc2s1	29.3 µM	4.16	59 µM	0.5825	
CCC[C@H](NC(=O)OCCCl)C(=O)N[C@H](C)c1nc2ccc(F)cc2s1	35.4 µM	3.9	54.1 µM	0.514	
COc1ccc2c3c1O[C@H]1C[C@@H](O)C=C[C@@]31CCN(C)C2 [GALANTAMINE]		1.41			
CCC[C@H](NC(=O)OC)C(=O)N[C@H](C)c1nc2ccc(F)cc2s1	48.8 µM	3.19	20.4 µM	0.4166	
CCCCOC(=O)N[C@H](C(=O)N[C@H](C)c1nc2ccc(F)cc2s1)C(C)C	68.1 µM	4.41	62.5 µM	0.7135	
CCCOC(=O)N[C@@H](CCC)C(=O)N[C@H](C)c1nc2ccc(F)cc2s1	28.5 µM	4.01	19.3 µM	0.5873	
CC(C)COC(=O)N[C@H](C(=O)N[C@H](C)c1nc2ccc(F)cc2s1)C(C)C	49.3 µM	4.39	41.1 µM	0.7041	
CC(C)[C@H](NC(=O)OCC(F)(F)C(F)F)C(=O)N[C@H](C)c1nc2ccc(F)cc2s1	29 µM	4.09	33.8 µM	0.5237	
CCC[C@H](NC(=O)OC(C)C)C(=O)N[C@H](C)c1nc2ccc(F)cc2s1	21.3 µM	3.84	32.2 µM	0.5752	growth inhibition (GI) (MCF7 [3]): Non-toxic; IC50 (MCF7 [4]): 1210 µM; growth inhibition (GI) (MCF7 [5]): Toxic; IC50 (HepG2 [6]): 273 µM; growth inhibition (GI) (HepG2 [7]): Toxic; growth inhibition (GI) (MCF7 [8]): Toxic
CC(C)[C@H](NC(=O)OCCCl)C(=O)N[C@H](C)c1nc2ccc(F)cc2s1	47.5 µM	3.88	54.2 µM	0.5014	
CCCOC(=O)N[C@H](C(=O)N[C@H](C)c1nc2ccc(F)cc2s1)C(C)C	109 µM	3.99	70.4 µM	0.5851	growth inhibition (GI) (MCF7 [3]): Non-toxic; IC50 (MCF7 [4]): 4390 µM; growth inhibition (GI) (MCF7 [5]): Toxic; growth inhibition (GI) (HepG2 [13]): Toxic; IC50 (HepG2 [6]): 1730 µM; growth inhibition (GI) (HepG2 [14]): Non-toxic; growth inhibition (GI) (MCF7 [11]): Non-toxic; growth inhibition (GI) (MCF7 [8]): Toxic
CC(C)[C@H](NC(=O)OCCBr)C(=O)N[C@H](C)c1nc2ccc(F)cc2s1	47.2 µM	4		0.5418	
